Bioassay records: PubChem BioAssay, several laboratories
DNA FID counter: compounds displacing fluorescent DNA intercalator, primary screen, artefact control for HCV NS3 helicase inhibitor project, biochemical, FID fluorescence. DNA fluorescent intercalator displacement. inhibition, % at 7.9 µM. 290,000 tested, 0.17% active; in the data active = inhibition above about 37%;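 note: higher means more ethidium bromide displaced from hairpin DNA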
TMEM16A act: TMEM16A chloride channel activators or potentiators, primary screen, cell-based, HTS | HEK293 TMEM16A/YFP-H148Q/I152L, iodide quench fluorescence; hits give low values | B-score at 10 µM | 340,000 tested, 0.3% active | AID 623877, 2012;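 active = fluorescence-ratio B-score plate-corrected deviation score at least 3 library SD below zero, with starting fluorescence score within 5 deviations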;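 note: channel opened by trigger with iodide after compound preincubation; score built on the fluorescence ratio of max minus min over baseline; more negative score means more quench and so TMEM16A activation or potentiation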
Kir21 inh: inhibitors of mouse Kir2.1 inward-rectifier potassium channel | Inward rectifier potassium channel 2 (Mus musculus), P35561 | HEK293-Kir2.1, FluxOR thallium flux fluorescence; hits give low values | B-score at 10 µM | 310,000 tested, 0.85% active | AID 1672, 2009;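 active = fluorescence ratio B-score at or below minus 3 SD of library scores, with starting-brightness B-score within 2 SD, cut at about -4.2 in these data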;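 note: channel flux triggered by added potassium and thallium sulfate stimulus; B-score of peak minus minimum fluorescence over baseline after thallium stimulus; more negative B-score means stronger Kir2.1 block with less thallium influx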
Target sequence (P35561 whole entry, looked up): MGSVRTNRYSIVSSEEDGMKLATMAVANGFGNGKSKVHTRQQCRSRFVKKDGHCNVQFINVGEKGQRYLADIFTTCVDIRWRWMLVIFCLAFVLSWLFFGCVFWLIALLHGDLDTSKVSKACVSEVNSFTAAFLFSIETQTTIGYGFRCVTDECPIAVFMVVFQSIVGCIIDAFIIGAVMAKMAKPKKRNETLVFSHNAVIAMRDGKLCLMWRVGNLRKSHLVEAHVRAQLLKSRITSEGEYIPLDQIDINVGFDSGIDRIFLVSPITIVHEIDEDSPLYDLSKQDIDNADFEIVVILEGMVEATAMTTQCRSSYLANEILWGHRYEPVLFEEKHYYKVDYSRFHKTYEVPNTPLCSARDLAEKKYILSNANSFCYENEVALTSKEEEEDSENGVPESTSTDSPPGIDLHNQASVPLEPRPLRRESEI
SR-BI uptake up: activators of SR-BI mediated DiI-HDL uptake, primary screen, ldlA[mSR-BI] CHO cells, DiI fluorescence; 3 h; 100 = double the neutral-control signal; activation, % at 12.5 µM; 320,000 tested, 0.096% active; AID 504775, 2011;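 active = mean replicate activation of at least 60% and every replicate at or above 60%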
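system = CHO ldlA[mSR-BI] cells, LDL receptor-null, SR-BI overexpressing | medium = Ham's F12 with 0.5% BSA, HEPES 25 mM, pH 7.4 | probe or stimulus = DiI-HDL 10 µg/mL | compound dosing = single-point compound dose | incubation = compound exposure 3 h, 37 °C | technique = DiI fluorescence, bottom read | read-out = cell-associated DiI fluorescence as measure of HDL uptake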
SR-BI HDL uptake: inhibitors of SR-BI mediated HDL lipid uptake, primary screen, ldlA[mSR-BI] cells, fluorescence, single point; Scavenger receptor class B member 1 (Mus musculus), Q61009; ldlA[mSR-BI] CHO cells, DiI-HDL uptake fluorescence, 3 h; inhibition, % at 12.5 µM; 320,000 tested, 0.96% active; AID 488896, 2010;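 active = mean replicate inhibition of at least 70% and a set share of replicates each scoring 70 or more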
ANO1 block: TMEM16A chloride channel inhibitors, primary screen, cell-based, HTS; normalized B-score (activity score, 25-100; higher = stronger inhibition) at 10 µM; AID 588511, 2011; HEK293 TMEM16A/YFP iodide influx fluorescence, ionomycin; Anoctamin-1 (Mus musculus), Q8BHY3; 310,000 tested, 1.2% active;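 active = ratio plate-corrected score three or more library SD toward inhibition, starting fluorescence score within five deviations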;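 note: score derived from kinetic fluorescence span divided by baseline fluorescence per well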
Numbers stand for hits; - = inactive; . = no result given; ! = not confirmed by another sample. Rows were chosen to be rich in hits. Some 3% of all compounds tested hit in one or more screens of this group.

SMILES | DNA FID counter | TMEM16A act | Kir21 inh | SR-BI uptake up | SR-BI HDL uptake | ANO1 block
COC(=O)c1c(NC(=O)c2ccccc2)sc2c1CC(C)(C)OC2 | - | - | - | - | 72.8 | -
COCCNC(=O)CCSc1nc(-c2ccc(OC)cc2)cc(C(F)(F)F)n1 | - | - | - | - | - | -
COc1cc(OC)c(C(=O)Nc2cc(Cl)ccc2-n2cncn2)cc1OC | . | - | - | - | 81 | -
CC(C)CN1CN(Cc2ccccc2)CNC1=S | - | - | - | - | - | -
Cc1ccc(Nc2cc(C)nc(NCc3ccccc3)n2)cc1 | - | - | -5.5 | - | - | -
Cc1cccc(CN2CCC(C(=O)Nc3ccc(Oc4cccnc4)cc3)CC2)c1 | - | - | -4.3 | - | - | -
CC(=O)c1c(C)[nH]c(C(=O)CSc2nnc(-c3cccs3)n2Cc2ccccc2)c1C | - | - | - | - | - | -
Cc1onc(-c2c(Cl)cccc2Cl)c1C(=O)N(C)Cc1ccccc1 | - | - | - | - | - | -
Cc1ccc(C)c(N2CCN(C(=O)CCC(=O)Nc3nnc(C(F)(F)F)s3)CC2)c1 | - | - | - | - | - | -
COc1cc2oc3ccccc3c2cc1N(CC(=O)N1CCCCC1)S(=O)(=O)c1ccc(C)cc1 | - | -29.2 | - | - | - | -
O=C(/C=C/c1ccccc1[N+](=O)[O-])N1CCc2ccccc2C1 | - | - | - | - | - | -
COc1ccc(CC(=O)Nc2ccccc2C(=O)N2CCCC2)cc1 | - | - | - | - | - | -
COc1cc(C(=O)Nc2ccc(NC(=O)c3ccco3)nc2)cc(OC)c1OC | - | - | - | - | 72 | -
COc1cccc(CN(C)C(=O)CN2C(=O)NC(c3ccccc3)(c3ccccc3)C2=O)c1 | . | -48 | . | - | - | .
Cc1cc(-c2ccccc2)nc(N/N=C/c2ccc(O)cc2)n1 | . | - | . | - | 78.7 | .
O=[N+]([O-])c1cc(Br)c(O)c(/C=N/Nc2nnnn2-c2cccc3ccccc23)c1 | - | - | - | - | - | 100
O=C(c1ccc2c(c1)OCCO2)N1CCN(Cc2c(F)cccc2Cl)CC1 | . | - | . | - | - | .
COc1ccc(C(=O)c2c(-c3ccsc3)oc3ccc(-c4ccc(OC)cc4)cc23)cc1 | . | . | - | . | . | -
Cc1ccc(S(=O)(=O)N2CCC(C(=O)N/N=C/c3cccn3C)CC2)cc1 | . | - | . | - | - | .
CCCN1CCN(CCCNC(=O)c2cc3c(s2)-c2c(C)cccc2OC3)CC1 | - | - | - | - | - | -
NC(=S)Nc1ccc(S(=O)(=O)c2ccc(NC(N)=S)cc2)cc1 | - | - | - | - | - | -
Oc1ccc(/C=N/Nc2nc(-c3ccc(Cl)cc3)cc(C(F)(F)F)n2)cc1 | - | - | - | - | 80.4 | -
CCc1[nH]nc(C(=O)NC2CCCN(Cc3ccccc3F)C2)c1C (configuration not stated) | - | - | - | - | - | -
OC(CN1c2ccccc2Sc2ccccc21)Cn1nnc2ccccc21 (configuration not stated) | - | - | - | - | - | 100
CCC(C)C(NC(=O)C1CCC(C)CC1)C(=O)Nc1ccc(OC)cc1OC (configuration not stated) | - | - | - | - | 79.0 | -
COc1cccc(CN2CCC(C(=O)Nc3ccc(Oc4cccnc4)cc3)CC2)c1 | - | - | - | - | - | .
COc1cc(CC(=O)Nc2ccccc2N2CCCCC2)cc(OC)c1OC | - | - | - | - | - | -
C[C@H]1CN([C@@H](C)CO)C(=O)c2cc(NC(=O)C3CCCCC3)ccc2O[C@H]1CN(C)C(=O)Nc1ccc2c(c1)OCO2 | . | - | . | - | - | .
